Laboratory results: PMC11559620 (Science Advances, 2024)
Where a chain is given by its changes, count along the chain named. Numbers in names are those of the source. Ends that are not written are not given here.

Columns and labels:
[1] = test system: yeast vacuoles; experiment: Vacuolar pH of yeast by BCECF-AM; format: cell-based, Saccharomyces cerevisiae; conditions: n = 8
[2] = test system: CML18; experiment: Yeast two-hybrid assay, interaction with CML18; format: cell-based, Arabidopsis; conditions: for interaction with CML18 (Y2H): C-terminal cytosolic fragments, selective YNB media
Method in brief: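 Strain AH109 was cotransformed with NHX C-terminal fragments in pGBKT7 (GAL4 BD) and CML17 or CML18 in pGADT7 (GAL4 AD), selected on YNB-Trp-Leu. Cultures were grown at 28°C to saturation (OD600 ~2), then 5-μl drops of 10-fold dilutions were spotted on YNB-Trp-Leu, -His-Trp-Leu and -Ade-Trp-Leu. Plates were incubated at 28°C for 3–4 days. p53/pSV40 served as positive control, empty vectors as negative.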

[3] = test system: CML18; experiment: Bimolecular fluorescence complementation, interaction with CML18; format: cell-based, Arabidopsis; conditions: leaves of N. benthamiana
Method in brief: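 Agrobacterium GV3101 carrying BiFC constructs was co-infiltrated with a p19-transformed strain into 5- to 6-week-old N. benthamiana leaves. Full-length NHX1 or NHX2 and CML18 were each fused to complementary halves of eYFP. Empty pSPYCE(M) served as negative control. The lower epidermis was imaged by confocal microscopy (515-nm laser, 60× objective) under constant imaging settings, using a YFP filter.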

[4] = target: T1, CML18 (Arabidopsis thaliana, UniProt Q9M8U1); experiment: Far-UV circular dichroism of CML18:CML-BD complex; format: binding
T1 sequence (Q9M8U1 1-165): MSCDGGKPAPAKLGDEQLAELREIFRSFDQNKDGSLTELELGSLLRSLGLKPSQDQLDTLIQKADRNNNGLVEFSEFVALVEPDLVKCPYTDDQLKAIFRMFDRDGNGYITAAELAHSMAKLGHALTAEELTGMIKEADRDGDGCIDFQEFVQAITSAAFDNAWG
Method in brief: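 Far-UV CD (320–202 nm, 20°C, 1.0-mm quartz cuvette) of decalcified CML18, the synthetic CBD peptide, and a 1:1 protein:peptide mixture, each at pH 6.3 and 8.3. The spectrum expected for non-interacting samples was calculated as the sum of the two individual spectra and compared with the mixture.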

[5] = target: T1, CML18; experiment: Isothermal titration calorimetry, CBD peptide; format: binding
Method in brief: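 ITC at 25°C: 200 μM CML18 was titrated into 20 μM CBD peptide in 2-μl injections at 150-s intervals, stirred at 750 rpm, in buffer C (pH 6.3) or D (pH 8.3), with 18 μM EGTA or 180 μM Ca2+. Heats from ligand-into-buffer controls were subtracted. Two titrations were run for each of two independent protein preparations.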

[6] = test system: AXT3K strain; experiment: Complementation assay, hygromycin B resistance of yeast AXT3K; format: cell-based, Saccharomyces cerevisiae; conditions: YPD + HygB (50 μg/ml), 30°C
[7] = test system: C terminus of NHX1; experiment: Yeast two-hybrid assay, dimerization with C terminus of NHX1; format: cell-based, Arabidopsis; conditions: fig. S2; cytosolic C-terminal domains
[8] = Far-UV circular dichroism of CML18; format: physicochemical
Method in brief: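 CML18 was decalcified by dialysis against 20 mM EGTA, then re-dialysed into EGTA-free buffer C (20 mM MES pH 6.3, 80 mM KCl, 5 mM NaCl, 2 mM DTT) or buffer D (same, with 20 mM tris pH 8.3). Far-UV CD spectra (320–202 nm) were recorded at 0.2 mg/ml, 20°C, 1.0-mm quartz cuvette, with 180 μM Ca2+ or 18 μM EGTA.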

[9] = Tryptophan; format: physicochemical
Method in brief: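 Decalcified CML18 was dialysed into buffer C (20 mM MES pH 6.3) or D (20 mM tris pH 8.3), both with 80 mM KCl, 5 mM NaCl, 2 mM DTT. Samples of 10 μl at 25 μM were loaded into UV capillaries and heated from 35 to 95°C at […]. The initial Trp emission ratio (350/330 nm) was taken at the start. For Ca2+ titrations, 20 μM EGTA was kept constant.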

[10] = test system: NHX1; conditions: ref [15]; cited from earlier work

NHX1∆CBD: NHX1 with the CBD deleted (residues S486 to G516)
vacuolar pH (pHvac) [1]: overly acidic | interaction with CML18 (Y2H) [2]: tested negative | interaction with CML18 (BiFC) [3]: lost the interaction with CML18

DSIRGFLTRPTRTVHYYWRQFDDSFMRPVFGGR [CML-BD]
helical content in solution ([4]; far-UV CD, 20°C, peptide alone): no helical content | binding of CML18 to CBD peptide, pH dependence ([4]; far-UV CD, pH 6.3 versus 8.3): mostly favored at acidic pH | α-helical content of the mixture with CML18 ([4]; pH 6.3, 1:1 protein:peptide, far-UV CD, relative to CML18 alone): increased α-helical content | interaction with CML18 ([4]; pH 8.3, absence of Ca2+): no interaction is observed | helicity of the mixture with CML18 ([4]; pH 8.3, 1:1 protein:peptide, far-UV CD): only a small increase in helicity | complex formation with CML18 ([5]; pH 6.3, presence of Ca2+): high-affinity complex is formed | CML-BD binding sites per CML18 monomer ([5]; pH 6.3, model fit, equal affinity): two CML-BD binding sites with equal affinity per CML18 monomer

B1: NHX2: vacuolar exchanger; C-terminal residues G434 to P546 in Y2H (protein, UniProt Q56XP4 434-546, looked up, fragment)
chain: GMLTKPLIRYLMPHQKATTSTTSMLSDDSTPKSIHIPLLDGEQLDSFELPGSHQDVPRPNSLRGFLMRPTRTVHYYWRQFDDAFMRPVFGGRGFVPFVPGSPTERSSHDLSKP
HygB resistance / protein activity in AXT3K [6]: suppressed the HygB sensitivity | homodimerization / heterodimerization (Y2H) [7]: positive results | interaction with CML18 (Y2H) [2]: strongly | interaction with CML18 (BiFC) [3]: interacted with CML18

B2: NHX4: vacuolar exchanger; C-terminal residues T437 to C529 in Y2H (protein)
chain: TKPLVNYLLPQDASHNTGNRGKRTEPGSPKEDATLPLLSFDESASTNFNRAKDSISLLMEQPVYTIHRYWRKFDDTYMRPIFGGPRRENQPEC
modifications: left off: Gal4 DNA-binding domain (vector pGBKT7), end not stated, kept
interaction with CML18 (Y2H) [2]: strongly

B3: W502A: NHX1 mutant in the CBD (protein, UniProt Q68KI4 1-538, looked up, variant W502A)
Sodium/hydrogen exchanger 1: MLDSLVSKLPSLSTSDHASVVALNLFVALLCACIVLGHLLEENRWMNESITALLIGLGTGVTILLISKGKSSHLLVFSEDLFFIYLLPPIIFNAGFQVKKKQFFRNFVTIMLFGAVGTIISCTIISLGVTQFFKKLDIGTFDLGDYLAIGAIFAATDSVCTLQVLNQDETPLLYSLVFGEGVVNDATSVVVFNAIQSFDLTHLNHEAAFHLLGNFLYLFLLSTLLGAATGLISAYVIKKLYFGRHSTDREVALMMLMAYLSYMLAELFDLSGILTVFFCGIVMSHYTWHNVTESSRITTKHTFATLSFLAETFIFLYVGMDALDIDKWRSVSDTPGTSIAVSSILMGLVMVGRAAFVFPLSFLSNLAKKNQSEKINFNMQVVIWWSGLMRGAVSMALAYNKFTRAGHTDVRGNAIMITSTITVCLFSTVVFGMLTKPLISYLLPHQNATTSMLSDDNTPKSIHIPLLDQDSFIEPSGNHNVPRPDSIRGFLTRPTRTVHYYARQFDDSFMRPVFGGRGFVPFVPGSPTERNPPDLSKA
HygB resistance / protein activity in AXT3K [6]: inactive | interaction with CML18 (Y2H) [2]: essential for the interaction

B4: H499L: NHX1 mutant within the CBD (protein, UniProt Q68KI4 1-538, looked up, variant H499L)
Sodium/hydrogen exchanger 1: B3 Sodium/hydrogen exchanger 1 with H499L, A502W
HygB resistance / protein activity in AXT3K [6]: supported grow | vacuolar pH (pHvac) [1]: no substantial differences | interaction with CML18 (Y2H) [2]: not as strong as with the WT NHX1 | growth of cells coexpressing CML18 (Y2H) ([2]; YNB-His): able to grow | growth of cells coexpressing CML18 (Y2H) ([2]; YNB-His-Ade): not in the more stringent media YNB-His-Ade

B5: Y286A (protein, UniProt Q68KI4 1-538, looked up, variant Y286A)
Sodium/hydrogen exchanger 1: B3 Sodium/hydrogen exchanger 1 with Y286A, A502W
HygB resistance / protein activity in AXT3K [6]: inactive

B6: H479L: NHX1 mutant outside the CBD, control (protein, UniProt Q68KI4 1-538, looked up, variant H479L)
Sodium/hydrogen exchanger 1: B3 Sodium/hydrogen exchanger 1 with H479L, A502W
HygB resistance / protein activity in AXT3K [6]: supported grow | vacuolar pH (pHvac) [1]: no substantial differences

B7: D506A: NHX1 mutant in the CBD (protein, UniProt Q68KI4 1-538, looked up, variant D506A)
Sodium/hydrogen exchanger 1: B3 Sodium/hydrogen exchanger 1 with A502W, D506A
HygB resistance / protein activity in AXT3K [6]: inactive | interaction with CML18 (Y2H) [2]: essential for the interaction

B8: H479L-H499L (protein, UniProt Q68KI4 1-538, looked up, variant H479L H499L)
Sodium/hydrogen exchanger 1: B3 Sodium/hydrogen exchanger 1 with H479L, H499L, A502W
HygB resistance / protein activity in AXT3K [6]: supported grow | vacuolar pH (pHvac) [1]: no substantial differences

B9: H285L (protein, UniProt Q68KI4 1-538, looked up, variant H285L)
Sodium/hydrogen exchanger 1: B3 Sodium/hydrogen exchanger 1 with H285L, A502W
HygB resistance / protein activity in AXT3K [6]: inactive

B10: CML18: calmodulin-like protein of Arabidopsis, At3g03000 (protein)
chain: T1 sequence (Q9M8U1 1-165)
modifications: left off: cYFP (C-terminal half of YFP), C-terminal, kept
CD spectrum change upon addition of Ca2+ or EGTA ([8]; 180 μM Ca2+ or 18 μM EGTA, pH 6.3 and 8.3): no noticeable changes in the spectrum | CD peak at 222 nm ([8]; pH 6.3 compared to pH 8.3, 0.2 mg/ml, 20°C): clear increase of the peak at 222 nm at pH 6.3 compared to pH 8.3 | W164 fluorescence red shift ([9]; pH 6.3 versus pH 8.3, 350/330 nm, 25 μM CML18): remarkable red shift | effect on K+/H+ and Na+/H+ exchange rates of NHX1 [10]: inhibition | effect on K+/H+ transport by NHX1 [10]: inhibit

B11: CML18-D161N (protein, UniProt Q9M8U1 1-165, looked up, variant D161N)
Probable calcium-binding …: T1 sequence (Q9M8U1 1-165) with D161N
far-UV CD spectrum compared with WT at pH 6.3 ([8]; fig. S6): nearly identical to that of the WT protein at pH 6.3 | 350-nm/330-nm emission ratio, pH dependence ([9]; pH 6.3 and 8.3): remained constant regardless of pH
